Activity calls are given as the source filed them. No cut-off for these calls is given here.
Tests used:
DU-145 [1] = assay: Cell cycle arrest in human DU145 cells assessed as accumulation at G0/G1 phase at 10 uM after 24 hrs by propidium iodide staining based flow cytometry (reference value: 63.34%); assay type: functional
[2] = Cell cycle arrest in human PC3 cells assessed as accumulation at G2/M phase at 20 uM after 24 hrs by propidium iodide staining based flow cytometry (reference value: 10.43%); assay type: functional; conditions: PC-3
PC-3 [3] = assay: Induction of apoptosis in human PC3 cells assessed as increase in caspase-3 activity using Ac-DEVD-AMC as substrate at 20 uM by fluorometric method; assay type: functional, cell-based; conditions: TDE = time-dependent effect
Procedure, shortened: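 Cells treated with 20 μM for the stated times. Pellets lysed on ice 15 min, spun at 14 000g for 15 min at 4 °C. Supernatant assayed in buffer containing CHAPS, 10% glycerol, 2 mM EDTA, 5 mM DTT for 2 h at 37 °C. Fluorescence read at ex 380/em 440 nm.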

DU-145 [4] = assay: Induction of apoptosis in human DU145 cells assessed as early apoptotic cells at 20 uM after 8 hrs by Annexin V-FITC/propidium iodide staining based flow cytometry (reference value: 1.60%); assay type: functional
Procedure, shortened: (§1)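 Cells seeded in 6-well plates for 24 h, then given 20 μM for the stated times. Cells were trypsinized, PBS-washed, stained with annexin V-FITC/PI, and analysed immediately by flow cytometry. Means ± SD of three independent experiments; Student's t test against untreated control.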

[5] = Cell cycle arrest in human PC3 cells assessed as accumulation at G2/M phase at 10 uM after 24 hrs by propidium iodide staining based flow cytometry (reference value: 10.43%); assay type: functional; conditions: PC-3
[6] = Antiproliferative activity against human PC3 cells assessed as inhibition of cell viability after 24 hrs by MTT assay; assay type: functional, cell-based; conditions: PC-3, 24 h
Procedure, shortened: (§2)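 Cells grown to 50–70% confluence (RWPE1 in K-SFM with pituitary extract and EGF; the other lines in RPMI 1640 with 10% FBS), 5% CO2, 37 °C. Treated for 24 h with DMSO vehicle, compounds, or cisplatin as positive control. MTT (5 mg/mL) added for 4 h, formazan dissolved in DMSO, absorbance read at 570 nm. Viability taken relative to untreated cells after blank subtraction, IC50 fitted from % viability, at least three experiments.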

DU-145 [7] = assay: Induction of apoptosis in human DU145 cells assessed as early apoptotic cells at 20 uM after 24 hrs by Annexin V-FITC/propidium iodide staining based flow cytometry (reference value: 1.60%); assay type: functional; procedure, shortened: as §1
[8] = Cell cycle arrest in human PC3 cells assessed as accumulation at S phase at 10 uM after 24 hrs by propidium iodide staining based flow cytometry (reference value: 22.07%); assay type: functional; conditions: PC-3
DU-145 [9] = assay: Cell cycle arrest in human DU145 cells assessed as accumulation at subG1 phase at 20 uM after 24 hrs by propidium iodide staining based flow cytometry (reference value: 0.28%); assay type: functional
PC-3 [10] = assay: Induction of apoptosis in human PC3 cells assessed as necrotic cells at 20 uM after 8 hrs by Annexin V-FITC/propidium iodide staining based flow cytometry (reference value: 0.98%); assay type: functional; procedure, shortened: as §1
PC-3 [11] = assay: Increase in H2AX protein expression in human PC3 cells at 20 uM after 2 to 48 hrs by western blot analysis; assay type: functional, cell-based
Procedure, shortened: (§3)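 Cells treated at 20 μM for various times, lysed in RIPA buffer with protease/phosphatase inhibitors, protein quantified by BCA. Equal protein run on 12% SDS-PAGE, transferred to nitrocellulose, blocked 1 h in 5% milk/TBST, primary antibodies overnight at 4 °C, secondary 1:2000 for 45 min, ECL detection on film. GAPDH used as loading control.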

[12] = Decrease in cyclin E protein expression in human PC3 cells by western blot analysis; assay type: functional, cell-based; conditions: PC-3, TDE = time-dependent effect
Procedure, shortened: (§4)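 Western blot of cyclin D1, cyclin E, Cdk4 and p21 in PC3 and DU145 lysates. Lysis in RIPA buffer plus protease inhibitors, BCA quantification, 12% SDS-PAGE, nitrocellulose transfer, milk block, primaries overnight at 4 °C, secondary 1:2000 for 45 min, ECL read-out. GAPDH served as loading control.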

[13] = Decrease in cyclin D1 protein expression in human PC3 cells by western blot analysis; assay type: functional, cell-based; conditions: PC-3, TDE = time-dependent effect; procedure, shortened: as §4
[14] = Antiproliferative activity against human RWPE1 cells assessed as inhibition of cell viability after 24 hrs by MTT assay; assay type: cell-based; conditions: RWPE-1, 24 h; procedure, shortened: as §2
[15] = Decrease in Cdk4 protein expression in human DU145 cells after 2 to 48 hrs by western blot analysis; assay type: functional, cell-based; conditions: DU-145; procedure, shortened: as §4
DU-145 [16] = assay: Induction of apoptosis in human DU145 cells assessed as late apoptotic cells at 20 uM after 12 hrs by Annexin V-FITC/propidium iodide staining based flow cytometry (reference value: 1.53%); assay type: functional; procedure, shortened: as §1
DU-145 [17] = assay: Induction of ROS generation in human DU145 cells at 20 uM measured up to 6 hrs by DCFH-DA staining based flow cytometry; assay type: functional, cell-based
Procedure, shortened: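 Cells exposed to 20 μM for the indicated times, then loaded with 10 μM DCFH-DA for 30 min at 37 °C. Washed, resuspended in PBS and read at once by flow cytometry. ROS expressed as ratio relative to untreated control.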

PC-3 [18] = assay: Induction of apoptosis in human PC3 cells assessed as necrotic cells at 20 uM after 24 hrs by Annexin V-FITC/propidium iodide staining based flow cytometry (reference value: 0.98%); assay type: functional; procedure, shortened: as §1
PC-3 [19] = assay: Induction of ROS generation in human PC3 cells at 20 uM pretreated for 1 hr with 5 mM antioxidant NAC measured after 24 hrs by DCFH-DA staining based flow cytometry; assay type: functional, cell-based
Procedure, shortened: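 Cells in RPMI 1640 with 10% FBS, 5% CO2, 37 °C, treated at 50−70% confluence (DMSO vehicle). After exposure, cells were loaded with 10 μM DCFH-DA for 30 min at 37 °C, washed, resuspended in PBS, and read at once by flow cytometry. For NAC runs, cells got 5 mM NAC 1 h before compound. ROS reported as ratio relative to untreated control.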

DU-145 [20] = assay: Induction of apoptosis in human DU145 cells assessed as cleaved caspase-3 level at 20 uM after 12 hrs by western blot analysis; assay type: functional, cell-based
Procedure, shortened: (§5)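 Cells exposed to 20 μM for the stated times. Lysis in RIPA plus protease inhibitors, BCA protein assay, equal protein on 12% SDS-PAGE, transfer to nitrocellulose. Blocking in 5% milk/TBST 1 h; primary antibodies overnight at 4 °C; secondary 1:2000 for 45 min; ECL detection. GAPDH served as loading control.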

DU-145 [21] = assay: Increase in H2AX protein expression in human DU145 cells at 20 uM after 2 to 48 hrs by western blot analysis; assay type: functional, cell-based; procedure, shortened: as §3
PC-3 [22] = assay: Induction of apoptosis in human PC3 cells assessed as PARP cleavage at 20 uM after 12 hrs by western blot analysis; assay type: functional, cell-based; procedure, shortened: as §5
DU-145 [23] = assay: Induction of apoptosis in human DU145 cells assessed as late apoptotic cells at 20 uM after 4 hrs by Annexin V-FITC/propidium iodide staining based flow cytometry (reference value: 1.53%); assay type: functional; procedure, shortened: as §1
[24] = Decrease in ChK1 protein expression in human PC3 cells at 20 uM after 2 to 48 hrs by western blot analysis; assay type: functional, cell-based; conditions: PC-3; procedure, shortened: as §3
PC-3 [25] = assay: Induction of apoptosis in human PC3 cells at 20 uM by Annexin V-FITC/propidium iodide staining based flow cytometry; assay type: functional, cell-based; conditions: TDE = time-dependent effect; procedure, shortened: as §1

Structure (SMILES): C=C[C@@](C)(O)CC[C@@H]1C(C)=CC[C@@H]2C(C)(C)CCC[C@@]12C
- Activity (DU-145 [1]): 67.97%
- Activity [2]: 10.9%
- Activity (PC-3 [3]): tde
- Activity (DU-145 [4]): 4.56%
- Activity [5]: 11.1%
- IC50 [6]: 26.6 µM
- Activity (DU-145 [7]): 7.16%
- Activity [8]: 13.9%
- Activity (DU-145 [9]): 2.82%
- Activity (PC-3 [10]): 2.95%
- Activity (PC-3 [11]): inactive
- inhibition [12]: tde
- inhibition [13]: tde
- IC50 [14]: 81 µM
- inhibition [15]: Active
- Activity (DU-145 [16]): 11.32%
- Activity (DU-145 [17]): Active
- Activity (PC-3 [18]): 10.21%
- Activity (PC-3 [19]): inactive
- Activity (DU-145 [20]): Active
- Activity (DU-145 [21]): inactive
- Activity (PC-3 [22]): Active
- Activity (DU-145 [23]): 9.26%
- inhibition [24]: Active
- Activity (PC-3 [25]): tde

Reference: ChEMBL document CHEMBL3297648, “Diterpenoids from the Chinese liverwort Heteroscyphus tener and their antiproliferative effects” (J Nat Prod, 2014)
